Source: ChEMBL document CHEMBL3352570, “ST7612AA1, a thioacetate-ω(γ-lactam carboxamide) derivative selected from a novel generation of oral HDAC inhibitors” (J Med Chem, 2014)

Tests used:
NCI-H460 = experiment: Cytotoxicity against human NCI-H460 cells after 24 hrs by SRB assay; type: functional, cell-based; conditions: NCI-H460, 24 h
Method in brief: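 NCI-H460 cells were grown in RPMI-1640 with L-glutamine, 10% heat-inactivated FCS and 50 μg/mL gentamicin. Cells were seeded at about 10% confluence and allowed to recover for 24 h. They were exposed to varying concentrations for 24 h, washed, then cultured a further 48 h. Surviving cells were measured by SRB. IC50 is the 50% reduction in cell number versus vehicle, from dose–response curve fitting; means of at least three experiments.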

[1] = Solubility of the compound in water; type: physicochemical
Histone deacetylase [2] = experiment: Inhibition of HDAC-mediated tubulin deacetylation in human NCI-H460 cells after 3 hrs by Western blot analysis; type: cell-based
Method in brief: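 Cells (NCI-H460) were treated for 3 h with graded concentrations. The cytoplasmic fraction was collected after HNB/1% NP-40 lysis and centrifugation of nuclei at 2000g. This fraction was resolved by SDS-PAGE and probed for acetylated α-tubulin against α-tubulin and β-actin. Bands were detected by ECL and quantified by densitometry after normalization; IC50 fitted; means of at least two experiments.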

Histone deacetylase [3] = experiment: Inhibition of HDAC-mediated histone H4 deacetylation in human NCI-H460 cells after 3 hrs by Western blot analysis; type: cell-based
Method in brief: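 NCI-H460 cells were plated the day before and treated 3 h across a dose range. Cells were washed with DPBS containing 5 mM NaB and lysed in HNB buffer with 1% NP-40. Histones were acid-extracted from nuclei with 0.4 equiv/L H2SO4 and precipitated with acetone. Blots were probed for acetyl-H4 against total H4. Read-out was ECL and densitometry after normalization; IC50 fitted; means of at least two experiments.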

[4] = Cytotoxicity against human HCT116 cells after 24 hrs by SRB assay; type: functional, cell-based; conditions: HCT-116, 24 h
Method in brief: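 HCT116 cells were cultured in McCoy's 5A with L-glutamine, 10% heat-inactivated FCS and 50 μg/mL gentamicin. After seeding at about 10% confluence and a 24 h recovery, they received drug for 24 h. Drug was washed out and cells were incubated 48 h more before SRB staining. IC50 is the 50% cell-number reduction versus vehicle, from fitted dose–response curves; means of at least two experiments.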

Histone deacetylase 3 = Histone deacetylase 3 (Homo sapiens, UniProt O15379); experiment: Inhibition of HDAC3 (unknown origin) using fluorogenic tetrapeptide RHKK(Ac) substrate by fluorescence assay
Histone deacetylase 3, sequence (O15379 whole entry): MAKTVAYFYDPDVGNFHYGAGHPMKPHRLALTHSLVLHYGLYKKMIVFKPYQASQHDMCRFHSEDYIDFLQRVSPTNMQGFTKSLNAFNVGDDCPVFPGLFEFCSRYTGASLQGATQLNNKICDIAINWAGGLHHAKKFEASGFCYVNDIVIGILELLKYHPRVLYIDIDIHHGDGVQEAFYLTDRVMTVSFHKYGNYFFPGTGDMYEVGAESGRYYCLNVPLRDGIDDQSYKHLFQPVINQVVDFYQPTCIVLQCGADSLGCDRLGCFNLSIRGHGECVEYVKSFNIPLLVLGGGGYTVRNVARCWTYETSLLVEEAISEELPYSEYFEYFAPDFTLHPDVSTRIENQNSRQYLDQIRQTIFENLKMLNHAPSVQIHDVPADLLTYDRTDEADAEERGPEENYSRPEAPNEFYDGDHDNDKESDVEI

Histone deacetylase 11 = molecular target: T1, Histone deacetylase 11 (Homo sapiens, UniProt Q96DB2); experiment: Inhibition of HDAC11 (unknown origin) using fluorogenic tetrapeptide RHKK(Ac) substrate by fluorescence assay
T1 sequence (Q96DB2 whole entry): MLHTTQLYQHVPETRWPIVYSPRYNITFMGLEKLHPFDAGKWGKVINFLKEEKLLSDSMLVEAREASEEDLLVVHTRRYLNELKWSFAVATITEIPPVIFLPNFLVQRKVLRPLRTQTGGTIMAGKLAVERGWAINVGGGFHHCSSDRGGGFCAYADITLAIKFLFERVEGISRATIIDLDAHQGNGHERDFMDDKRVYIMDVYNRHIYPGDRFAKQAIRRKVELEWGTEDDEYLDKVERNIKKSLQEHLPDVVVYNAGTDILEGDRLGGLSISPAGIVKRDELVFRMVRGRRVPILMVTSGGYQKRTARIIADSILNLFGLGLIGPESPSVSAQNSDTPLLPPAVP

Histone deacetylase 8 = molecular target: T2, Histone deacetylase 8 (Homo sapiens, UniProt Q9BY41); experiment: Inhibition of HDAC8 (unknown origin) using fluorogenic tetrapeptide RHK(Ac)K(Ac) substrate by fluorescence assay
T2 sequence (Q9BY41 whole entry): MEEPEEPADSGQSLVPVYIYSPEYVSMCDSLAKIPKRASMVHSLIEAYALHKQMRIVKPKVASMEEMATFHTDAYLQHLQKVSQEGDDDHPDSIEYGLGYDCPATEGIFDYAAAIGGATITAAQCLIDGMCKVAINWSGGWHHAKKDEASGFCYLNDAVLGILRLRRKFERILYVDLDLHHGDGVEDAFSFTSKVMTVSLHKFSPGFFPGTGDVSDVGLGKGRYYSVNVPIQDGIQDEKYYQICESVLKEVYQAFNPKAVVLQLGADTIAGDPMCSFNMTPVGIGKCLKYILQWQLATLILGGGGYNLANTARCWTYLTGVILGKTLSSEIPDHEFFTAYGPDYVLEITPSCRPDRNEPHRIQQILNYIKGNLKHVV

[5] = molecular target: T3, Polyamine deacetylase HDAC10 (Homo sapiens, UniProt Q969S8); experiment: Inhibition of HDAC10 (unknown origin) using fluorogenic tetrapeptide RHKK(Ac) substrate by fluorescence assay
T3 sequence (Q969S8 whole entry): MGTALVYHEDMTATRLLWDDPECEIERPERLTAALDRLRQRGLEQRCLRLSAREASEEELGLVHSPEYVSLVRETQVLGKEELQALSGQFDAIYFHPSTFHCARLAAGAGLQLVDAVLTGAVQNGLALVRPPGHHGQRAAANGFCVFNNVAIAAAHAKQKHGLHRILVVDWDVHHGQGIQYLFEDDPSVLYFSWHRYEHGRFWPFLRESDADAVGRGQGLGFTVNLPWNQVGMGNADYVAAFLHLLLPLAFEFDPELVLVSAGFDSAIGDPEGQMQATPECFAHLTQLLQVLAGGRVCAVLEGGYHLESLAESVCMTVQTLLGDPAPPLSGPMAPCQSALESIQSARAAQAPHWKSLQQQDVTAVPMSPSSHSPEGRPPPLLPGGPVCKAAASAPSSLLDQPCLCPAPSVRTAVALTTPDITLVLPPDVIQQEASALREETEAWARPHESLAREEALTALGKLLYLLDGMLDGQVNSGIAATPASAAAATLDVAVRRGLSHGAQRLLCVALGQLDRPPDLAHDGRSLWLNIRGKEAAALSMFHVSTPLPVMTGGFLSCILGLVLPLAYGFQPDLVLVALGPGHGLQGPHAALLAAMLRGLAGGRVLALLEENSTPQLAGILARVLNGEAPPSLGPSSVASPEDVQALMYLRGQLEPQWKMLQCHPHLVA

Histone deacetylase 1 = Histone deacetylase 1 (Homo sapiens, UniProt Q13547); experiment: Inhibition of HDAC1 (unknown origin) using fluorogenic tetrapeptide RHKK(Ac) substrate by fluorescence assay
Histone deacetylase 1, sequence (Q13547 whole entry): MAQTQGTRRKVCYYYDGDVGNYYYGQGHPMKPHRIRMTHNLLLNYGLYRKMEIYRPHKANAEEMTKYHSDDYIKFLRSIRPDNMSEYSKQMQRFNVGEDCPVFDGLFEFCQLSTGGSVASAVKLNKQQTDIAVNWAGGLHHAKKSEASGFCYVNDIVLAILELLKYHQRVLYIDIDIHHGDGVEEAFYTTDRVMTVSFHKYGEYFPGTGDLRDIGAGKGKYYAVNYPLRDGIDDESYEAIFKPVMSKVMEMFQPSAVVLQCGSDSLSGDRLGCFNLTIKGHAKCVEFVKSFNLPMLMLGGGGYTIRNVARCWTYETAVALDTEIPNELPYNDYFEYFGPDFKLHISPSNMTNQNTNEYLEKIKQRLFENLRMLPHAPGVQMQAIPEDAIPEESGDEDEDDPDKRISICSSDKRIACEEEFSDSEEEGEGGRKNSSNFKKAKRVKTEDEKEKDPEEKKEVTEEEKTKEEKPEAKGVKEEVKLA

Histone deacetylase 2 = Histone deacetylase 2 (Homo sapiens, UniProt Q92769); experiment: Inhibition of HDAC2 (unknown origin) using fluorogenic tetrapeptide RHKK(Ac) substrate by fluorescence assay
Histone deacetylase 2, sequence (Q92769 whole entry): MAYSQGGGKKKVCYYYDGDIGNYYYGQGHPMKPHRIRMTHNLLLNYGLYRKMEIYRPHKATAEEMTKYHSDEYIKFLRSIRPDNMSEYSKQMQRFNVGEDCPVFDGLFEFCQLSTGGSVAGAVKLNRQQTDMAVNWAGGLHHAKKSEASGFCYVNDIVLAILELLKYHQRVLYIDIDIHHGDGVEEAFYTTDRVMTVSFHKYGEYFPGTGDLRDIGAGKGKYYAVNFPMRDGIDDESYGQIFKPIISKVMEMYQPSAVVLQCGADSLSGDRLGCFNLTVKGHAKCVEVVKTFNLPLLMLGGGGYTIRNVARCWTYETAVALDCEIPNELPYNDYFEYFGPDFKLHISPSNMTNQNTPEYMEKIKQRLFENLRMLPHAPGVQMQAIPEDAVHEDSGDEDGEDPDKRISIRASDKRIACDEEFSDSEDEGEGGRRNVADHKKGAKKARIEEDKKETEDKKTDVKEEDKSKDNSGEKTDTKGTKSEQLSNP

[6] = molecular target: T4, Protein deacetylase HDAC6 (Homo sapiens, UniProt Q9UBN7); experiment: Inhibition of HDAC6 (unknown origin) using fluorogenic tetrapeptide RHKK(Ac) substrate by fluorescence assay
T4 sequence (Q9UBN7 whole entry): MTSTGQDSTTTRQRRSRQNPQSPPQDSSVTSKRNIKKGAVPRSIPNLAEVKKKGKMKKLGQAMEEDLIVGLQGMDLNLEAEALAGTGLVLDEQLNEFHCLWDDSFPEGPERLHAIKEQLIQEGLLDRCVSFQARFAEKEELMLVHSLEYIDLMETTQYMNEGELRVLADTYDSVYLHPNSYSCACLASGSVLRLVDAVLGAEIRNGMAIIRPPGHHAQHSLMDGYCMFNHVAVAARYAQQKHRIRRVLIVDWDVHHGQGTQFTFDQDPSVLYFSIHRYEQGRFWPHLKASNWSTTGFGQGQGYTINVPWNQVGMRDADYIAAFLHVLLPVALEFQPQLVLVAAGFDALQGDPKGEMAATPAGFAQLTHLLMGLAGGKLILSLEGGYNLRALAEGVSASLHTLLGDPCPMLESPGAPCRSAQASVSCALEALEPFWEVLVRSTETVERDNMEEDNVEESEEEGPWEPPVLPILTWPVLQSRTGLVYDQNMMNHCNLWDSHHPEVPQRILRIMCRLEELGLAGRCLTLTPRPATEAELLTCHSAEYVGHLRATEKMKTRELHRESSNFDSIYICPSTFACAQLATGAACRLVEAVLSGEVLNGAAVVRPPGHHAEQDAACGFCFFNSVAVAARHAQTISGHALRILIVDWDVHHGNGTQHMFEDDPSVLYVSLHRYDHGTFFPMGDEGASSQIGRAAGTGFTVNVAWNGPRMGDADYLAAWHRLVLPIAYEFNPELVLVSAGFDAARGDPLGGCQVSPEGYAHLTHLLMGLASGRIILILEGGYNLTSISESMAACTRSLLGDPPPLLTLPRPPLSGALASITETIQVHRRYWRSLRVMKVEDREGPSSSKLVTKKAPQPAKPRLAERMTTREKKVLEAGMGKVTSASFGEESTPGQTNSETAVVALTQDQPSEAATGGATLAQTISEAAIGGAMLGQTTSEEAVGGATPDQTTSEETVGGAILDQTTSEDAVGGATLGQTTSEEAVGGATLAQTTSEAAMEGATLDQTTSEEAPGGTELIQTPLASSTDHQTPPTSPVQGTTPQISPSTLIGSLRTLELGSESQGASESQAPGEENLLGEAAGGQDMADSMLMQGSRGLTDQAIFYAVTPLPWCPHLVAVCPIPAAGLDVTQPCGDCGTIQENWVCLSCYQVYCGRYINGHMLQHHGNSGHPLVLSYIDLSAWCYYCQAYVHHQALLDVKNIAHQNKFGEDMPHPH

| Compound | solubility [1] [µg/mL] | IC50 (Histone deacetylase [2]) [nM] | IC50 (Histone deacetylase [3]) [nM] | IC50 (Histone deacetylase 3) [nM] | IC50 (Histone deacetylase 11) [nM] | IC50 (Histone deacetylase 8) [nM] | IC50 [5] [nM] | IC50 (Histone deacetylase 1) [nM] | IC50 (Histone deacetylase 2) [nM] | IC50 [6] [nM] | IC50 (NCI-H460) [nM] | IC50 [4] [nM] |
| --- | --- | --- | --- | --- | --- | --- | --- | --- | --- | --- | --- | --- |
| CC(=O)SCCCCC[C@H](NC(=O)[C@H]1CCCC(=O)N1)C(=O)Nc1ccccc1 |  |  |  |  |  |  |  |  |  |  | 100 |  |
| CCOC(=O)SCCCCCCC(=O)Nc1ccccc1 | > 1000 |  |  |  |  |  |  |  |  |  |  |  |
| CC(=O)SCCCCC[C@H](NC(=O)[C@@H]1CCC(=O)N1)C(=O)Nc1cccc(C)c1 |  |  |  |  |  |  |  |  |  |  | 60 |  |
| O=C1CCC[C@@H](C(=O)N[C@@H](CCCCCS)C(=O)NC2CCCC2)N1 |  |  |  | 98 | 89 | 450 | 189 | 160 | 454 | 6 |  |  |
| O=C(CCCCCCS)NCc1cccc(OCc2ccccc2)c1 |  |  |  | 2950 | 1840 | 904 | 2990 | 3160 | 14000 | 1770 |  |  |
| O=C1NC[C@H](c2ccccc2)[C@H]1C(=O)N[C@@H](CCCCCS)C(=O)Nc1ccccc1 |  |  |  | 55 | 12 | 2040 | 7 | 53 | 2230 | 160 |  |  |
| O=C1NC[C@@H](c2ccccc2)[C@@H]1C(=O)N[C@@H](CCCCCS)C(=O)Nc1ccccc1 |  |  |  | 2 | 4 | 40 | 5 | 7 | 37 | 4 |  |  |

The next lines start with results.

| solubility [1] [µg/mL] | IC50 (Histone deacetylase [2]) [nM] | IC50 (Histone deacetylase [3]) [nM] | IC50 (Histone deacetylase 3) [nM] | IC50 (Histone deacetylase 11) [nM] | IC50 (Histone deacetylase 8) [nM] | IC50 [5] [nM] | IC50 (Histone deacetylase 1) [nM] | IC50 (Histone deacetylase 2) [nM] | IC50 [6] [nM] | Compound | IC50 (NCI-H460) [nM] | IC50 [4] [nM] |
| --- | --- | --- | --- | --- | --- | --- | --- | --- | --- | --- | --- | --- |
|  | 100 | 100 |  |  |  |  |  |  |  | CC(=O)SCCCCC[C@H](NC(=O)[C@@H]1CCCC(=O)N1)C(=O)Nc1ccccc1 | 100 | 130 |
|  | 50 | 31 |  |  |  |  |  |  |  | CC(=O)SCCCCC[C@H](NC(=O)[C@@H]1CC(=O)N1)C(=O)Nc1ccccc1 | 50 | 86 |
|  |  |  | 897 | 776 | 2330 | 1170 | 865 | 6640 | 87 | O=C(CCCCCCS)NC1CCCC1 |  |  |
